# Data taken from ChEMBL document CHEMBL5338759, “N-Phenyl-1-(phenylsulfonyl)-1H-1,2,4-triazol-3-amine as a New Class of HIV-1 Non-nucleoside Reverse Transcriptase Inhibitor” (J Med Chem, 2023).
# Calls of active or inactive are those of the source. The rule behind the calls is not given here.
# How the values were obtained:
# [1] = Selectivity ratio of IC50 for antiviral activity against wild type HIV1 IIIB infected in human TZM-bl cells to IC50 for antiviral activity against HIV1 harboring K103N mutant infected in human TZM-bl cells; format: toxicity, cell-based; conditions: human immunodeficiency virus 1
# Method in brief: (§1)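 TZM-bl cells (2x10⁵/mL) with 15 µg/mL DEAE-dextran were infected with HIV-1 IIIB, A17 (K103N/Y181C) IIIB variant, or NL4-3-based NNRTI-resistant mutants. Compound was present at 0.05–500 nM (DMSO held constant, 0.005% or 0.05%) for 48 hr at 37°C, 5% CO₂.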
# [2] = Selectivity ratio of IC50 for antiviral activity against wild type HIV1 IIIB infected in human TZM-bl cells to IC50 for antiviral activity against HIV1 harboring Y181C mutant infected in human TZM-bl cells; format: toxicity, cell-based; conditions: human immunodeficiency virus 1; method in brief: as §1
# [3] = test system: Human immunodeficiency virus; assay: Antiviral activity against wild type HIV IIIB infected in human TZM-bl cells; format: functional, organism-based; conditions: Human immunodeficiency virus 1, IIIB
# Method in brief: (§2)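 TZM-bl cells (2x10⁵/mL) infected with HIV-1 IIIB grown in H9 cells, with 15 µg/mL DEAE-dextran; serial dilutions from 10 mM DMSO stocks, DMSO held constant (0.005% or 0.05%); 37°C, 5% CO₂, 48 hr; cells lysed, luciferase RLU read.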
# [4] = Selectivity index, ratio of CC50 for cytotoxicity against human TZM-bl cells assessed as reduction in cell viability by MTS assay to EC50 for antiviral activity against wild type HIV1 IIIB infected in human TZM-bl cells; format: toxicity, cell-based; conditions: read-out: Ratio CC50/EC50
# [5] = Selectivity ratio of IC50 for antiviral activity against wild type HIV1 IIIB infected in human TZM-bl cells to IC50 for antiviral activity against HIV1 harboring L100I/K103N double mutant infected in human TZM-bl cells; format: toxicity, cell-based; conditions: human immunodeficiency virus 1; method in brief: as §1
# [6] = Selectivity index, ratio of CC50 for cytotoxicity against human TZM-bl cells assessed as reduction in cell viability by MTS assay to EC50 for antiviral activity against HIV1 harboring A17 mutant infected in human TZM-bl cells; format: toxicity, cell-based; conditions: read-out: Ratio CC50/EC50
# [7] = molecular target: Human immunodeficiency virus type 1 reverse transcriptase (Human immunodeficiency virus 1, UniProt Q72547); assay: Inhibition of HIV1 Reverse transcriptase incubated for 30 mins by fluorescence based analysis
# [8] = Neurotoxicity in mouse primary neurons assessed as loss of MAP-2 intensity incubated for 48 hrs by imaging analysis; format: toxicity, cell-based; conditions: neuron
# Method in brief: (§3)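 Primary E16 CD1 mouse cortex/hippocampus cultures (>95% neurons) treated at 20 days in vitro with 10X dilutions made in artificial CSF, final 0.1–10,000 nM, for 48 hr; fixed in methanol:acetic acid (97:3), stained for MAP-2; relative MAP-2 intensity and area quantified by image analysis, […] (±SD) fitted from dose response.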
# [9] = test system: Human immunodeficiency virus 1; assay: Antiviral activity against HIV1 harboring Y181C mutant infected in human TZM-bl cells; format: functional, organism-based; conditions: Human immunodeficiency virus 1, TZM-bl
# Method in brief: (§4)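 TZM-bl cells (2x10⁵/mL) were infected with mutant virus in the presence of 15 µg/mL DEAE-dextran. A17 (IIIB variant) was grown in H9 cells; the other mutants were NL4-3-based plasmids transfected into 293T cells, then expanded in H9 cells. Compounds were tested at 0.05–500 nM (DMSO constant within an assay) for 48 hr at 37°C. Read-out was luciferase RLU from lysed cells, with at least 6 replicates over multiple days.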
# [10] = test system: Human immunodeficiency virus 1; assay: Antiviral activity against HIV1 harboring K103N mutant infected in human TZM-bl cells; format: functional, organism-based; conditions: Human immunodeficiency virus 1, TZM-bl; method in brief: as §4
# [11] = test system: Human immunodeficiency virus 1; assay: Antiviral activity against HIV1 harboring L100I/K103N double mutant infected in human TZM-bl cells; format: functional, organism-based; conditions: Human immunodeficiency virus 1, TZM-bl
# [12] = test system: TZM; assay: Cytotoxicity against human TZM-bl cells assessed as reduction in cell viability by MTS assay; format: functional
# [13] = Selectivity ratio of IC50 for antiviral activity against wild type HIV1 IIIB infected in human TZM-bl cells to IC50 for antiviral activity against HIV1 harboring A17 mutant infected in human TZM-bl cells; format: toxicity, cell-based; conditions: human immunodeficiency virus 1; method in brief: as §1
# [14] = test system: TZM; assay: Cytotoxicity against human TZM-bl cells assessed as reduction in viability incubated for 48 hrs by CellTiter-Blue cell viability assay
# [15] = test system: Human immunodeficiency virus 1; assay: Antiviral activity against wild type HIV1 IIIB infected in human TZM-bl cells; format: functional, organism-based; conditions: Human immunodeficiency virus 1, IIIB; method in brief: as §2
# [16] = Neurotoxicity in mouse primary neurons assessed as loss of MAP-2 intensity at 0.0001 to 10 uM incubated for 48 hrs by semi-quantitative analysis; conditions: neuron
# [17] = Safety index, ratio of TC10 for neurotoxicity in mouse primary neurons assessed as loss of MAP-2 intensity to EC50 for antiviral activity against wild type HIV1 IIIB infected in human TZM-bl cells; format: toxicity, cell-based; conditions: mouse primary neurons, TZM-bl cells
# Method in brief: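 Primary neuronal cultures from cortex/hippocampus of E16 CD1 mouse embryos (>95% neurons). Cells were then methanol:acetic acid-fixed and MAP-2 stained, and intensity was image-quantified. S-index = TC10/(100×EC50 vs HIV-1 IIIB in TZM-bl).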
# [18] = test system: Human immunodeficiency virus 1; assay: Antiviral activity against HIV1 harboring A17 mutant infected in human TZM-bl cells; format: functional, organism-based; conditions: for IC50 / EC50: Human immunodeficiency virus 1, TZM-bl; method in brief: as §4
# [19] = Neurotoxicity in mouse primary neurons assessed as loss of MAP-2 area incubated for 48 hrs by imaging analysis; format: toxicity, cell-based; conditions: neuron; method in brief: as §3
# [20] = test system: Neuron; assay: Induction of calcium accumulation at delayed phase in primary mouse neuron at 1 uM; format: functional, cell-based
# Method in brief: (§5)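 Primary E16 CD1 mouse cortex/hippocampus neurons on coverslips, 14–18 days in vitro, loaded 30 min with 2 µM Fluo-4 AM in aCSF; three baseline images, then compound or vehicle in aCSF added at 1 µM final. Baseline fluorescence subtracted; changes averaged over all cells from at least triplicate runs, acute and delayed phases.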
# [21] = test system: Neuron; assay: Induction of calcium accumulation at acute phase in primary mouse neuron at 1 uM; format: functional, cell-based; method in brief: as §5
smiles,measurement,setting,value
N#Cc1ccc2c(S(=O)(=O)n3nc(Nc4ccc(C#N)c(C#N)c4)nc3N)cccc2c1,Ratio IC50,[1],8.9
same,Ratio IC50,[2],140
same,IC50,[3],0.32 nM
same,selectivity ratio,[4],130000
same,Ratio IC50,[5],3500
same,selectivity ratio,[6],570
same,IC50,[7],350 nM
same,TC10,[8],4500 nM
same,IC50,[9],3.7 nM
same,IC50,[10],5.9 nM
same,IC50,[11],1050 nM
same,CC50,[12],28000 nM
same,Ratio IC50,[13],41
same,CC50,[14],27000 nM
same,EC50,[15],0.21 nM
same,Activity,[16],Non-Toxic
same,selectivity ratio,[17],140
same,IC50,[18],1.3 nM
Cc1cc(C)c(S(=O)(=O)n2nc(Nc3ccc(Cl)cc3)nc2N)c(C)c1,EC50,[15],32 nM
Cc1nc(C)c(S(=O)(=O)n2nc(Nc3ccc(C#N)c(Cl)c3)nc2N)s1,EC50,[15],0.879 nM
same,EC50,[18],306 nM
CC(=O)Nc1nc(C)c(S(=O)(=O)n2nc(Nc3cc(Cl)c(Cl)cc3Cl)nc2N)s1,EC50,[15],> 1000 nM
same,EC50,[18],> 1000 nM
N#Cc1ccc(Nc2nc(N)n(S(=O)(=O)c3c(Cl)nc4sccn34)n2)cc1,EC50,[15],1.77 nM
same,EC50,[18],705 nM
CN(C)c1cccc2c(S(=O)(=O)n3nc(Nc4ccc(Cl)cc4)nc3N)cccc12,EC50,[15],10.6 nM
same,EC50,[18],> 1000 nM
N#Cc1ccc(Nc2nc(N)n(S(=O)(=O)c3cccc4cc(C#N)ccc34)n2)cc1,Ratio IC50,[1],39
same,Ratio IC50,[2],80
same,IC50,[3],0.32 nM
same,selectivity ratio,[4],22000
same,Ratio IC50,[5],6700
same,TC10,[19],50 nM
same,selectivity ratio,[6],160
same,IC50,[7],700 nM
same,TC10,[8],170 nM
same,IC50,[9],18 nM
same,IC50,[10],8.8 nM
same,IC50,[11],1500 nM
same,CC50,[12],7800 nM
same,Ratio IC50,[13],240
same,CC50,[14],7800 nM
same,IC50,[15],0.23 nM
same,Activity,[16],Non-Toxic
same,selectivity ratio,[17],5.4
same,IC50,[18],55 nM
N#CCc1ccc2c(S(=O)(=O)n3nc(Nc4ccc(C#N)c(Cl)c4)nc3N)cccc2c1,EC50,[15],0.598 nM
same,EC50,[18],153 nM
Nc1nc(Nc2ccc(Cl)cc2)n(S(=O)(=O)c2ccc(Cl)s2)n1,EC50,[15],< 100 nM
same,Activity,[18],inactive
Nc1nc(Nc2ccc(Cl)cc2)n(S(=O)(=O)c2cnn(-c3ccc(C(F)(F)F)cn3)c2)n1,EC50,[15],< 100 nM
same,Activity,[18],inactive
O=C1Nc2ccc(Cl)cc2[C@@](C#CC2CC2)(C(F)(F)F)O1 [EFAVIRENZ],IC50,[3],0.66 nM
same,TC10,[19],70 nM
same,Activity,[20],Active
same,CC50,[12],> 5000 nM
same,Activity,[21],inactive
same,EC50,[15],0.68 nM
same,Activity,[16],Non-Toxic
same,EC50,[18],18 nM
N#C/C=C/c1ccc2c(S(=O)(=O)n3nc(Nc4ccc(CC#N)cc4)nc3N)cccc2c1,selectivity ratio,[4],4100
same,CC50,[12],910 nM
same,EC50,[15],0.22 nM
same,EC50,[18],24.5 nM
N#Cc1ccc2c(S(=O)(=O)n3nc(Nc4ccc(C#N)c(Cl)c4)nc3N)cccc2c1,selectivity ratio,[4],17000
same,selectivity ratio,[6],240
same,CC50,[12],6000 nM
same,EC50,[15],0.42 nM
same,EC50,[18],39.6 nM
Cn1cnc(S(=O)(=O)n2nc(N)nc2Nc2ccc(Cl)cc2)c1,EC50,[15],< 100 nM
same,Activity,[18],inactive
Nc1nc(Nc2ccc(Cl)cc2)nn1S(=O)(=O)c1ccc2ccccc2c1,IC50,[3],9.3 nM
same,IC50,[7],280 nM
same,TC10,[8],6100 nM
same,Activity,[12],inactive
same,Activity,[16],Non-Toxic
same,selectivity ratio,[17],6.5
Cc1cc(/C=C/C#N)cc(C)c1Nc1ccnc(Nc2ccc(C#N)cc2)n1 [RILPIVIRINE],IC50,[3],0.35 nM
same,TC10,[19],600 nM
same,IC50,[7],160 nM
same,TC10,[8],930 nM
same,IC50,[9],1.3 nM
same,IC50,[10],1.3 nM
same,IC50,[11],14 nM
same,CC50,[12],> 5000 nM
same,Activity,[21],inactive
same,CC50,[14],> 5000 nM
same,IC50,[15],0.33 nM
same,Activity,[16],Non-Toxic
same,IC50,[18],0.8 nM
